Experiment [1] deals with KDM5B PHD3 finger. The experiment is described as follows: 1H,15N HSQC NMR titration, KDM5B PHD3. Conditions: WT PHD3; 1H,15N HSQC titration, 298K, 0.1 mM protein, 12-mer peptides. In kind it is binding, human. An outline of the steps:
(§1)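 1H,15N HSQC titration of uniformly 15N-labeled PHD3 at 0.1 mM, wild type or mutated (including D1506R). Spectra recorded with increasing concentrations of 12-mer histone tail peptides and superimposed. Per-residue normalized chemical shift changes calculated as Δδ = √[(ΔδH)² + (ΔδN/5)²].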

Experiment [2] deals with KDM5B PHD3 finger. Put plainly: Tryptophan fluorescence titration, KDM5B PHD3. In kind it is binding, human. Conditions: WT PHD3; NMR and fluorescence spectroscopy. An outline of the steps: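 Tryptophan fluorescence at 25 °C: PHD3 in PBS titrated with increasing histone peptide concentrations. Excitation 295 or 280 nm; emission scanned 305–405 nm in 0.5 nm steps with 1 s integration; three scans averaged. Kd from nonlinear least-squares fit of intensity change to a quadratic binding equation; mean of three separate experiments, error as standard deviation.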

Experiment [3] has as its system KDM5B PHD3 mutants (W1502, W1512, D1506R). Put plainly: Binding to KDM5B PHD3 mutants. More on the design: species or system human. Conditions: Fig. 6c-e. An outline of the steps: as §1
In a further experiment the target is T1, KDM5B PHD1 finger (Homo sapiens, UniProt Q9UGL1).
T1 sequence (Q9UGL1 309-359 limits assumed): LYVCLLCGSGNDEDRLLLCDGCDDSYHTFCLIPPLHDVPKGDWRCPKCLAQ
The experiment is described as follows: 1H,15N HSQC NMR titration, KDM5B PHD1. Format: binding. Conditions: WT PHD1; NMR spectra, 298K, 0.1 mM 15N-labeled protein, 12-mer peptide. An outline of the steps: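 Uniformly 15N-labeled wild-type PHD1 at 0.1 mM; 1H,15N HSQC spectra recorded over increasing concentrations of 12-mer histone tail peptides. Normalized shift change Δδ = √[(ΔδH)² + (ΔδN/5)²] in ppm. Kd obtained by nonlinear least-squares fit of Δδ against peptide and protein concentrations to a quadratic binding equation.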

As for “H3K4me1: H3K4me1 peptide, residues 1-12 of H3, monomethylated lysine 4”, the “pattern of chemical shift changes in HSQC spectra of PHD3” value (from here on “pattern of chemical shift changes”) in the experiment on KDM5B PHD3 finger [1] is reported as “almost identical pattern of chemical shift changes”.
Take “H3K4me2: H3K4me2 peptide, residues 1-12 of H3, dimethylated lysine 4”: in the experiment with KDM5B PHD3 finger [1], the “pattern of chemical shift changes” value is listed as “almost identical pattern of chemical shift changes”.
In the case of “H3K4me3: trimethylated H3K4me3 peptide, 12-mer histone tail peptide; biotinylated in pull-downs”, the “pattern of chemical shift changes” value in the experiment with KDM5B PHD3 finger [1] is reported as “almost identical pattern of chemical shift changes”. Further, the “preference of PHD3 among H3K4me3/2/1/0” value with KDM5B PHD3 finger [2] is listed as “only slight preference for the trimethylated state of H3K4”. For the same substance, the “interaction with PHD3 D1506R mutant” value in experiment [3] (acidic D1506 replaced with an arginine) was “reduced it”. Moreover, the “interaction with PHD3 W1502 and W1512 mutants” value in experiment [3] (mutation of W1502 and W1512) is listed as “disrupted interaction”. Further, in the experiment with KDM5B PHD1 finger, the affinity of association result is “almost negligible association in the mM range of affinities”.
